In ChEMBL document CHEMBL2434966, “Novel N-4-piperazinyl-ciprofloxacin-chalcone hybrids: synthesis, physicochemical properties, anticancer and topoisomerase I and II inhibitory activity” (Eur J Med Chem, 2013):

Columns and labels:
[1] = molecular target: DNA topoisomerase 2-alpha (Homo sapiens) (UniProt P11388); assay: Inhibition of human topoisomerase 2alpha-mediated relaxation of supercoiled pBR322 DNA at 100 uM after 30 mins by agarose gel electrophoresis relative to control
Summary of the method: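 Human topo IIα (1 unit) with 200 ng supercoiled pBR322 in Tris-HCl pH 7.9, 50 mM NaCl, 5 mM MgCl2, 1 mM EDTA, 1 mM ATP, BSA, 30 min at 30 °C. DMSO was matched in the enzyme-only control. Stopped with EDTA; 1% agarose/TAE gel, ethidium stain, supercoiled band quantified by UV imaging. Etoposide was the positive control.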

MDA-MB-231 = assay: Growth inhibition of human MDA-MB-231 cells after 48 hrs by sulforhodamine B assay; type: functional; details: MDA-MB-231, 48 h
Summary of the method: (§1)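 NCI 60-panel five-dose test at 10-fold dilutions, 10^-4 to 10^-8 M, with 48 h continuous exposure and SRB protein read-out. Percent growth derived from time-zero, untreated-control and treated absorbances. GI50 is the concentration where [(Ti-Tz)/(C-Tz)]×100 = 50. TGI is taken at Ti = Tz. LC50 is taken at [(Ti-Tz)/Tz]×100 = -50.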

DU-145 = assay: Growth inhibition of human DU145 cells after 48 hrs by sulforhodamine B assay; type: functional; details: DU-145, 48 h; summary of the method: as §1
TK-10 = assay: Growth inhibition of human TK10 cells after 48 hrs by sulforhodamine B assay; type: functional; details: TK-10, 48 h; for CC50: read-out: LC50 (the source's name)
Summary of the method: (§2)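 NCI 60-cell panel, five concentrations (10-fold dilutions, 0.01–100 µM), 48 h continuous exposure; SRB protein stain read spectrophotometrically. Percent growth from time-zero, untreated-control and treated absorbances. GI50 is the concentration giving 50% lower net protein increase than control. Values beyond the tested range are reported as more or less than the highest or lowest concentration.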

[2] = Growth inhibition of human NCI-ADR-RES cells after 48 hrs by sulforhodamine B assay; type: functional; details: for CC50: read-out: LC50 (the source's name)
Summary of the method: (§3)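 NCI five-dose screen on the full 60-cell-line panel. Cells were given 10-fold dilutions from 10^-4 to 10^-8 M with continuous 48 h exposure, and growth was read by SRB staining. Percent growth was taken from time-zero, control and treated absorbances. GI50, TGI and LC50 were then derived, the GI50 being the concentration that gives a 50% lower net protein increase than control.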

OVCAR-5 = assay: Growth inhibition of human OVCAR5 cells after 48 hrs by sulforhodamine B assay; type: functional; details: OVCAR-5, 48 h; summary of the method: as §3
OVCAR-3 [3] = assay: Growth inhibition of human OVCAR3 cells after 48 hrs by sulforhodamine B assay; type: functional; details: OVCAR-3, 48 h; for CC50: read-out: LC50 (the source's name); summary of the method: as §3
IGROV-1 = assay: Growth inhibition of human IGROV1 cells after 48 hrs by sulforhodamine B assay; type: functional; details: IGROV-1, 48 h; summary of the method: as §1
UACC-62 = assay: Growth inhibition of human UACC62 cells after 48 hrs by sulforhodamine B assay; type: functional; details: UACC-62, 48 h; summary of the method: as §2
SK-MEL-5 = assay: Growth inhibition of human SK-MEL-5 cells after 48 hrs by sulforhodamine B assay; type: functional; details: SK-MEL-5, 48 h; for CC50: read-out: LC50 (the source's name); summary of the method: as §3
LOX IMVI = assay: Growth inhibition of human LOXIMVI cells after 48 hrs by sulforhodamine B assay; type: functional; summary of the method: as §1
HCT-15 = assay: Growth inhibition of human HCT15 cells after 48 hrs by sulforhodamine B assay; type: functional; details: HCT-15, 48 h; summary of the method: as §1
[4] = Growth inhibition of human HCC2998 cells after 48 hrs by sulforhodamine B assay; type: functional; details: HCC 2998, 48 h; for CC50: read-out: LC50 (the source's name); summary of the method: as §1
NCI-H322M = assay: Growth inhibition of human NCI-H322M cells after 48 hrs by sulforhodamine B assay; type: functional; details: for CC50: read-out: LC50 (the source's name); summary of the method: as §3
K562 = assay: Growth inhibition of human K562 cells after 48 hrs by sulforhodamine B assay; type: functional; details: K562, 48 h; summary of the method: as §1
MDA-MB-468 = assay: Growth inhibition of human MDA-MB-468 cells assessed as cell growth at 10^-5 M after 48 hrs by sulforhodamine B assay; type: functional; details: MDA-MB-468, 48 h, read-out: Activity
Summary of the method: (§4)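 NCI 60-cell-line primary one-dose screen. Cells were exposed to a single 10^-5 M concentration for 48 h. The end point was sulforhodamine B protein staining, read spectrophotometrically. Results are reported as percent growth of treated cells relative to untreated control cells.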

UO-31 = assay: Growth inhibition of human UO31 cells assessed as cell growth at 10^-5 M after 48 hrs by sulforhodamine B assay; type: functional; details: UO-31, 48 h, read-out: Activity
Summary of the method: (§5)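 NCI primary one-dose screen: single concentration of 10^-5 M added to culture, 48 h incubation, SRB protein-dye endpoint. Percent growth of treated cells measured spectrophotometrically against untreated controls.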

SK-OV-3 = assay: Growth inhibition of human SKOV3 cells assessed as cell growth at 10^-5 M after 48 hrs by sulforhodamine B assay; type: functional; details: SK-OV-3, 48 h, read-out: Activity; summary of the method: as §4
OVCAR-3 [5] = assay: Growth inhibition of human OVCAR3 cells assessed as cell growth at 10^-5 M after 48 hrs by sulforhodamine B assay; type: functional; details: OVCAR-3, 48 h, read-out: Activity; summary of the method: as §4
UACC-257 = assay: Growth inhibition of human UACC257 cells assessed as cell growth at 10^-5 M after 48 hrs by sulforhodamine B assay; type: functional; details: UACC-257, 48 h, read-out: Activity; summary of the method: as §5
SW-620 = assay: Growth inhibition of human SW620 cells assessed as cell growth at 10^-5 M after 48 hrs by sulforhodamine B assay; type: functional; details: SW-620, 48 h, read-out: Activity; summary of the method: as §5
NCI-H522 = assay: Growth inhibition of human NCI-H522 cells assessed as cell growth at 10^-5 M after 48 hrs by sulforhodamine B assay; type: functional; details: NCI-H522, 48 h, read-out: Activity; summary of the method: as §4
HOP-92 = assay: Growth inhibition of human HOP92 cells assessed as cell growth at 10^-5 M after 48 hrs by sulforhodamine B assay; type: functional; details: HOP-92, 48 h, read-out: Activity
Summary of the method: (§6)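 NCI 60-cell-line primary screen. Single concentration of 10^-5 M, 48 h incubation. End point by sulforhodamine B protein staining read spectrophotometrically. Reported as percent growth of treated cells relative to untreated control cells.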

CCRF-CEM = assay: Growth inhibition of human CCRF-CEM cells assessed as cell growth at 10^-5 M after 48 hrs by sulforhodamine B assay; type: functional; details: read-out: Activity; summary of the method: as §6

DNA topoisomerase 2-alpha (Homo sapiens), sequence (P11388 whole entry): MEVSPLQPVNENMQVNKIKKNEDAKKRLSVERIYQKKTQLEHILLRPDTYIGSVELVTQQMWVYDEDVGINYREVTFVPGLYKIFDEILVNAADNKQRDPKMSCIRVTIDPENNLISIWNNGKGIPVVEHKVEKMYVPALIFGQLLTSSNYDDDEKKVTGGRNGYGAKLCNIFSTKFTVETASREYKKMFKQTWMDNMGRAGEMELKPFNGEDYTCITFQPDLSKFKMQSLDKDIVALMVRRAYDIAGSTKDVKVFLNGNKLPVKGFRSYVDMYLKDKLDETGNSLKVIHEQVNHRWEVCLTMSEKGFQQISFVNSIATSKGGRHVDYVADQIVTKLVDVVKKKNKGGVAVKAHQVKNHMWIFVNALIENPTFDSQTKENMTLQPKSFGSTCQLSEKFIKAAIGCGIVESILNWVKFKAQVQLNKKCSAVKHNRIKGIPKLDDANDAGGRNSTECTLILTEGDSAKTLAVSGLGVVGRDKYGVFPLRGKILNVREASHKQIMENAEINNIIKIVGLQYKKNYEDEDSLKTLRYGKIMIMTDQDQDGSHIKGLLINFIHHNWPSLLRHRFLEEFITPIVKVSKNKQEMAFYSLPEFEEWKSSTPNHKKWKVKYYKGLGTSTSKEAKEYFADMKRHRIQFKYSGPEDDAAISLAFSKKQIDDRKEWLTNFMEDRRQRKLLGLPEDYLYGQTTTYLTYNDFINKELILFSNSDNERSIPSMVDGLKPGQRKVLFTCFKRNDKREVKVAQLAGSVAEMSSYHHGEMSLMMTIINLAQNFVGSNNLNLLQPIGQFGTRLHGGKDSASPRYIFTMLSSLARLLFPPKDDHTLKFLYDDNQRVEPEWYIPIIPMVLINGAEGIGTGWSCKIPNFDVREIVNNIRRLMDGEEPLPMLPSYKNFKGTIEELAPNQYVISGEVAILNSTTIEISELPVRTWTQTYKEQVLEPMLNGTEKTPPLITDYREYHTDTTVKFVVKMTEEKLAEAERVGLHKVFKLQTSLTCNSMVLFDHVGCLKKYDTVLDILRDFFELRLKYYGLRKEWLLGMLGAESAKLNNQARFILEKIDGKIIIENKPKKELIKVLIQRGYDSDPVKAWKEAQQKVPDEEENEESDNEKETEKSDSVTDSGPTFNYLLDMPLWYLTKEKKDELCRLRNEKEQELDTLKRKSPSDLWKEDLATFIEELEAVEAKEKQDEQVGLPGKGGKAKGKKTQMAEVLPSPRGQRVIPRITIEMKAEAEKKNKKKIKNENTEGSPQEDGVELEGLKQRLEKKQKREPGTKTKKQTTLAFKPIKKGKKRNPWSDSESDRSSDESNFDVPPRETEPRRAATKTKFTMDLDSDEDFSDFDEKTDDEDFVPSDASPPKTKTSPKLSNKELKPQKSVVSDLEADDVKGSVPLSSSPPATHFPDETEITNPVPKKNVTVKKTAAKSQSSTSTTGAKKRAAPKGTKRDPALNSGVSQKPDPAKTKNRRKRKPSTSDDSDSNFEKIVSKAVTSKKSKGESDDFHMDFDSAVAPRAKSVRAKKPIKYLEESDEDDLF

COc1cc(/C=C/C(=O)c2ccc(NC(=O)CN3CCN(c4cc5c(cc4F)c(=O)c(C(=O)O)cn5C4CC4)CC3)cc2)cc(OC)c1OC
inhibition [1]: 5.2% | GI50 (MDA-MB-231): 0.51 µM | LC50 (50% lethal concentration) (MDA-MB-231): > 100 µM | GI50 (DU-145): 0.67 µM | LC50 (concentration killing 50% of starting cells) (DU-145): > 100 µM | TGI (DU-145): > 100 µM | GI50 (TK-10): 1.29 µM | TGI (TK-10): 16.5 µM | CC50 (TK-10): > 100 µM | GI50 [2]: 57.6 µM | TGI [2]: > 100 µM | CC50 [2]: > 100 µM | GI50 (OVCAR-5): 1.87 µM | LC50 (OVCAR-5): > 100 µM | TGI (OVCAR-5): 7.36 µM | GI50 (OVCAR-3 [3]): 0.29 µM | TGI (OVCAR-3 [3]): 0.92 µM | CC50 (OVCAR-3 [3]): 9.04 µM | GI50 (IGROV-1): 0.4 µM | LC50 (concentration giving 50% net cell kill) (IGROV-1): 8.43 µM | TGI (IGROV-1): 1.72 µM | GI50 (UACC-62): 0.8 µM | LC50 (UACC-62): 27.9 µM | TGI (UACC-62): 3.63 µM | GI50 (SK-MEL-5): 1.06 µM | TGI (SK-MEL-5): 4.06 µM | CC50 (SK-MEL-5): > 100 µM | GI50 (LOX IMVI): 0.53 µM | LC50 (concentration killing 50% of starting cells) (LOX IMVI): > 100 µM | TGI (LOX IMVI): 2.65 µM | GI50 (HCT-15): 0.45 µM | LC50 (concentration giving 50% net cell kill) (HCT-15): > 100 µM | TGI (HCT-15): > 100 µM | GI50 [4]: 2.76 µM | TGI [4]: 11.4 µM | CC50 [4]: > 100 µM | GI50 (NCI-H322M): 0.29 µM | TGI (NCI-H322M): 2.3 µM | CC50 (NCI-H322M): > 100 µM | GI50 (K562): 0.27 µM | LC50 (concentration giving 50% net cell kill) (K562): > 100 µM | TGI (K562): > 100 µM | growth at 10 µM (MDA-MB-468): -1.82% | growth at 10 µM (UO-31): 2.96% | growth at 10 µM (SK-OV-3): 33.3% | growth at 10 µM (OVCAR-3 [5]): -25.8% | growth at 10 µM (UACC-257): 30.8% | growth at 10 µM (SW-620): 6.38% | growth at 10 µM (NCI-H522): -71.5% | growth at 10 µM (HOP-92): -1.75% | growth at 10 µM (CCRF-CEM): -13.7%

O=C(CN1CCN(c2cc3c(cc2F)c(=O)c(C(=O)O)cn3C2CC2)CC1)Nc1ccc(C(=O)/C=C/c2ccccc2)cc1
inhibition [1]: 35.7% | GI50 (MDA-MB-231): 1.84 µM | LC50 (50% lethal concentration) (MDA-MB-231): > 100 µM | TGI (MDA-MB-231): 5.13 µM | GI50 (DU-145): 3.74 µM | LC50 (concentration killing 50% of starting cells) (DU-145): > 100 µM | TGI (DU-145): > 100 µM | GI50 (TK-10): 4.19 µM | TGI (TK-10): > 100 µM | CC50 (TK-10): > 100 µM | GI50 [2]: 9.75 µM | TGI [2]: > 100 µM | CC50 [2]: > 100 µM | GI50 (OVCAR-5): 5.35 µM | LC50 (OVCAR-5): > 100 µM | TGI (OVCAR-5): > 100 µM | GI50 (OVCAR-3 [3]): 3.64 µM | TGI (OVCAR-3 [3]): > 100 µM | CC50 (OVCAR-3 [3]): > 100 µM | GI50 (IGROV-1): 3.67 µM | LC50 (concentration giving 50% net cell kill) (IGROV-1): > 100 µM | TGI (IGROV-1): > 100 µM | GI50 (UACC-62): 3.71 µM | LC50 (UACC-62): > 100 µM | TGI (UACC-62): > 100 µM | GI50 (SK-MEL-5): 2.74 µM | TGI (SK-MEL-5): 13 µM | CC50 (SK-MEL-5): > 100 µM | GI50 (LOX IMVI): 2.32 µM | LC50 (concentration killing 50% of starting cells) (LOX IMVI): > 100 µM | TGI (LOX IMVI): > 100 µM | GI50 (HCT-15): 3.68 µM | LC50 (concentration giving 50% net cell kill) (HCT-15): > 100 µM | TGI (HCT-15): > 100 µM | GI50 [4]: 39.6 µM | TGI [4]: > 100 µM | CC50 [4]: > 100 µM | GI50 (NCI-H322M): 4.04 µM | TGI (NCI-H322M): 58.7 µM | CC50 (NCI-H322M): > 100 µM | GI50 (K562): 3.07 µM | LC50 (concentration giving 50% net cell kill) (K562): > 100 µM | TGI (K562): > 100 µM | growth at 10 µM (MDA-MB-468): 33.8% | growth at 10 µM (UO-31): 45% | growth at 10 µM (SK-OV-3): 93.6% | growth at 10 µM (OVCAR-3 [5]): 54.9% | growth at 10 µM (UACC-257): 61.1% | growth at 10 µM (SW-620): 41% | growth at 10 µM (NCI-H522): 10.6% | growth at 10 µM (HOP-92): 14.9% | growth at 10 µM (CCRF-CEM): 15.2%
